The species named for test [1] is Mus musculus. Briefly: Antitumor activity against 7,12-dimethylbenz(alpha)anthracene-induced squamous cell carcinoma in FVB/N transgenic mouse model expressing K6/ODC gene assessed as tumor growth inhibition after 4 weeks. The format is functional, organism-based.
For test [2], the target named is Diamine acetyltransferase 1 (Homo sapiens) (UniProt P21673). In words: Inhibition of spermidine/spermine N1-acetyltransferase activity in human SK-MEL cells at 10 uM after 24 hrs relative to control. Type of test: cell-based. Set-up: scale not given: the % may be the effect or the level left. The method, boiled down:
(§1)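 SK-Mel human melanoma cells exposed to 10 µM agent alone for 24 h. Enzyme activity (ODC; SSAT) measured and expressed as % of untreated control.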

Test [3] deals with T1, Ornithine decarboxylase (Homo sapiens) (UniProt P11926).
T1 sequence (whole entry): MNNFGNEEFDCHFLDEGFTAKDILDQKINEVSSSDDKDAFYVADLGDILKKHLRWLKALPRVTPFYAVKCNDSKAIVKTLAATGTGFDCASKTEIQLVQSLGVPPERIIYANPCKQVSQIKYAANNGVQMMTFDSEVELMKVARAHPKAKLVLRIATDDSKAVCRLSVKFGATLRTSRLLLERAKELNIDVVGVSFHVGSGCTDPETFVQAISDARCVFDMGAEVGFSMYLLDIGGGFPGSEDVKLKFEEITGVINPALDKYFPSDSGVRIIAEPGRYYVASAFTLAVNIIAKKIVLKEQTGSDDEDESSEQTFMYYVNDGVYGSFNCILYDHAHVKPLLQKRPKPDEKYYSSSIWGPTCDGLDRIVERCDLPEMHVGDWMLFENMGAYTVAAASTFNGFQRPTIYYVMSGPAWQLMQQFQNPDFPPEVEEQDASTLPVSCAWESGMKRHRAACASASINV
Briefly: Inhibition of ornithine decarboxylase activity in human SK-MEL cells at 10 uM after 24 hrs relative to control. Type of test: cell-based. Set-up: scale not given: the % may be the effect or the level left. The method, boiled down: as §1

The test system of test [4] is MDA-MB-231. In words: Inhibition of [2,9-3H]spermidine uptake in human MDA-MB-231 cells after 15 mins by Lineweaver-Burke plot analysis. The format is functional, cell-based. The method, boiled down:
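Cells then washed three times in cold PBS and lysed in 0.1% SDS, and lysates scintillation-counted. Four substrate concentrations (0.3–3 µM) and five inhibitor concentrations (0.01–1.0 µM) plus control. Ki from slopes of Lineweaver-Burke plots against inhibitor concentration (Ki = y-intercept/slope).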

For test [5], the system named is Mus musculus. In words: Antitumor activity against 7,12-dimethylbenz(alpha)anthracene-induced squamous cell carcinoma in FVB/N transgenic mouse model expressing K6/ODC gene assessed as tumor growth inhibition at 0.5 mg/kg, ip administered twice daily after 4 weeks. Type of test: functional, organism-based. Set-up: dose 0.5 mg/kg.
For test [6], the system named is MDA-MB-231. Briefly: Cytotoxicity against human MDA-MB-231 cells after 6 days by MTS/PMS dye assay. Particulars: MDA-MB-231, 144 h.

Activity calls are given as the source filed them. No cut-off for these calls is given here.

Sequence of Diamine acetyltransferase 1 (Homo sapiens) (P21673 whole entry): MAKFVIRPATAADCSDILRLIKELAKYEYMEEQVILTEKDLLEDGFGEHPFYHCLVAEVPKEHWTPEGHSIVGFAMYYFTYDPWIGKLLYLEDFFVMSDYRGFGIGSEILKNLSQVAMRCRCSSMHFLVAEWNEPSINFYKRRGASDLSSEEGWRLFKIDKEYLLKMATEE

For `NCCCC(N)(C(=O)O)C(F)F` (centres undefined), the result in the test filed under Mus musculus [1] was Active.
Consider `CCCCCCCC(=O)NCCCC[C@H](N)C(=O)NCCCNCCCCNCCCN`, for which the Activity in test [2] was determined as 40%; in test [3] it was 110%.
The Ki is the dissociation constant of the complex between target and ligand, obtained from inhibition or displacement. One may read the IC50 as the concentration at which inhibition is half-maximal. As to `CCCCCCCCCCCCCCCC(=O)NCCCC[C@@H](N)C(=O)NCCCNCCCCNCCCN` [AMXT-1501], in the test with MDA-MB-231 [4], the Ki is 10.5 nM. Besides, in the test on Mus musculus [5], the outcome was Active. In the test on MDA-MB-231 [6], this compound displayed an IC50 of 57000 nM.
In the test on MDA-MB-231 [4], `CCCCCCCCCCCCCCCC(=O)NCCCC[C@H](N)C(=O)NCCCNCCCCNCCCN` yielded an inhibition constant Ki of 7.5 nM. For the same compound, the Activity came to 40% in test [2] and 46% in test [3].

Source of the values: ChEMBL document CHEMBL1153376, “Lipophilic lysine-spermine conjugates are potent polyamine transport inhibitors for use in combination with a polyamine biosynthesis inhibitor” (J Med Chem, 2009).
